Source: ChEMBL document CHEMBL4477278, “Synthesis and evaluation of 8-hydroxyquinolin derivatives substituted with (benzo[d][1,2]selenazol-3(2H)-one) as effective inhibitor of metal-induced Aβ aggregation and antioxidant” (Bioorg Med Chem, 2016)

Columns and labels:
[1] = Antioxidant activity assessed as t-BuOOH scavenging at 10 uM measured after 300 mins in presence of GSH and NADPH; type: functional
Outline: (§1)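 Kinetic peroxide removal in 100 mM phosphate buffer pH 7.5 at 25 °C with 1 mM EDTA, 0.25 mM GSH, 0.50 mM NADPH, 1.3 U/mL glutathione reductase, 0.20 mM peroxide and 10 µM catalyst. NADPH consumption followed over time. Means of three independent experiments.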

[2] = Antioxidant activity assessed as AAPH radical scavenging activity preincubated for 10 mins followed by AAPH challenge measured as trolox equivalents measured at every min for 120 mins by ORAC-FL assay; type: functional
Outline: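 ORAC-FL: compound diluted in 75 mM phosphate buffer pH 7.4, premixed with fluorescein (70 nM final) for 10 min at 37 °C, then AAPH added. Fluorescence (ex 485, em 520 nm) read each minute for 120 min. Net AUC versus blank is converted to Trolox equivalents using a Trolox standard curve (10–100 µM). Triplicates, at least three independent runs.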

[3] = Antioxidant activity assessed as Cum-OOH scavenging at 10 uM measured after 300 mins in presence of GSH and NADPH; type: functional; outline: as §1
[4] = Inhibition of Cu2+ induced aggregation of recombinant human amyloid beta (1 to 42) at 50 uM after 24 hrs by thioflavin-T based fluorescence assay
Outline: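 Aβ1–42 (stock in 1% ammonium hydroxide), 25 µM final, with or without CuSO4 (25 µM) and compound (50 µM) in HEPES pH 6.6 with NaCl, incubated 24 h at 37 °C. Samples then diluted tenfold into 50 mM glycine-NaOH pH 8.0 containing 5 µM thioflavin T for fluorescence read-out.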

[5] = Antioxidant activity assessed as glutathione peroxidase-like activity in phosphate buffer measured as initial rate for the reduction of cumene hydroperoxide by GSH at 80 uM in presence of NADPH by coupled reductase assay; type: functional
Outline: (§2)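 Coupled reductase assay in 100 mM potassium phosphate pH 7.5 at 25 °C: 2 mM GSH, 1 mM EDTA, 1.3 U/mL glutathione reductase, 0.4 mM NADPH, 80 µM selenium compound. Reaction started with 1.6 mM peroxide. Initial rate is taken from NADPH oxidation at 340 nm over the first 5–10% of reaction (ε 6.22 mM⁻¹cm⁻¹). Triplicate, mean ± SD.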

[6] = Antioxidant activity assessed as glutathione peroxidase-like activity in phosphate buffer measured as initial rate for the reduction of […] by GSH at 80 uM in presence of NADPH by coupled reductase assay; type: functional; outline: as §2
[7] = Antioxidant activity assessed as H2O2 scavenging at 10 uM measured after 200 to 220 mins in presence of GSH and NADPH; type: functional; outline: as §1
[8] = Antioxidant activity assessed as glutathione peroxidase-like activity in phosphate buffer measured as initial rate for the reduction of tert-butyl hydroperoxide by GSH at 80 uM in presence of NADPH by coupled reductase assay; type: functional; outline: as §2
[9] = Permeability of the compound at 100 ug/ml measured after 10 hrs by PAMPA-BBB assay; type: ADME; details: read-out: Peff
Outline: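 PAMPA-BBB: filter coated with porcine brain lipid in dodecane (20 mg/mL). Compound is dissolved in DMSO (5 mg/mL) and diluted 50-fold in PBS/EtOH 7:3 to 100 µg/mL in donor wells, with PBS/EtOH acceptor. Plates stand 10 h at 25 °C, then acceptor concentration is read by UV at five wavelengths, four wells, at least three runs. Pe is calculated by formula; assay validated with 13 reference drugs.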

[10] = Metal chelating activity of the compound assessed as Fe3+ complex formation by measuring maximum absorption wave length at 50 uM measured after 30 mins by UV-Vis spectrometry (reference value: 301 nm); type: functional
Outline: (§3)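 Compound (50 µM final) with or without metal salt (CuSO4, FeSO4, FeCl3 or ZnCl2, 50 µM final) in 20 mM HEPES, 150 mM NaCl, pH 7.4. After 30 min, UV-vis absorption spectra are recorded at room temperature.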

[11] = Metal chelating activity of the compound assessed as Cu2+ complex formation by measuring maximum absorption wave length at 50 uM measured after 30 mins by UV-Vis spectrometry (reference value: 301 nm); type: functional; outline: as §3
[12] = Metal chelating activity of the compound assessed as Zn2+ complex formation by measuring maximum absorption wave length at 50 uM measured after 30 mins by UV-Vis spectrometry (reference value: 301 nm); type: functional; outline: as §3
[13] = Metal chelating activity of the compound assessed as Fe2+ complex formation by measuring maximum absorption wave length at 50 uM measured after 30 mins by UV-Vis spectrometry (reference value: 301 nm); type: functional; outline: as §3

| Compound | Activity [1] | Activity (umolequiv/umol) [2] | Activity [3] | inhibition [4] | Activity [5] | Activity [6] | Activity [7] | Activity [8] | Papp at 10 h, 100 ug/ml [9] | Activity [10] | Activity [11] | Activity [12] | Activity [13] |
| --- | --- | --- | --- | --- | --- | --- | --- | --- | --- | --- | --- | --- | --- |
| O=c1c2c(C(F)(F)F)cccc2[se]n1-c1ccc2cccc(O)c2n1 | 67% | 0.2 | 77% | 79% | 31.7 µM/min | 161 µM/min | 68% | 62 µM/min | 10.1 ×10⁻⁶ cm/s | – | – | – | – |
| O=c1c2ccc(C(F)(F)F)cc2[se]n1-c1ccc2cccc(O)c2n1 | – | – | – | – | 16.1 µM/min | 64.2 µM/min | – | 10.6 µM/min | – | – | – | – | – |
| O=c1c2cc(F)ccc2[se]n1-c1ccc2cccc(O)c2n1 | – | – | – | – | 15.9 µM/min | 64.3 µM/min | – | 20.4 µM/min | – | – | – | – | – |
| O=c1c2cc(O)ccc2[se]n1-c1ccc2cccc(O)c2n1 | 30% | 2.6 | 47% | 60% | 24.3 µM/min | 106 µM/min | 60% | 63.4 µM/min | 5.9 ×10⁻⁶ cm/s | 300 nm | 316 nm | 304 nm | 297 nm |
| O=c1c2c(Cl)cccc2[se]n1-c1ccc2cccc(O)c2n1 | 38% | 0.9 | 68% | – | 35.1 µM/min | 155 µM/min | 65% | 52.1 µM/min | 7.8 ×10⁻⁶ cm/s | – | – | – | – |
| Oc1c(I)cc(Cl)c2cccnc12 | – | 0.5 | – | 87% | – | – | – | – | – | – | – | – | – |
| O=c1c2cc(C(F)(F)F)ccc2[se]n1-c1ccc2cccc(O)c2n1 | – | – | – | – | 5.6 µM/min | 69.9 µM/min | – | 8 µM/min | – | – | – | – | – |
| O=c1c2cccc(F)c2[se]n1-c1ccc2cccc(O)c2n1 | 31% | 3.6 | 66% | – | 24.1 µM/min | 152 µM/min | 62% | 55.5 µM/min | 11.1 ×10⁻⁶ cm/s | – | – | – | – |
| O=c1c2ccc(Cl)cc2[se]n1-c1ccc2cccc(O)c2n1 | – | – | – | – | 23.3 µM/min | 45 µM/min | – | 7.1 µM/min | – | – | – | – | – |
| O=c1c2ccccc2[se]n1-c1ccc2cccc(O)c2n1 | – | – | – | – | 17.1 µM/min | 49.9 µM/min | – | 14 µM/min | – | – | – | – | – |
| O=c1c2ccccc2[se]n1-c1ccccc1 | – | – | – | – | 22.6 µM/min | 113 µM/min | – | 47.6 µM/min | – | – | – | – | – |
| O=c1c2c(F)cccc2[se]n1-c1ccc2cccc(O)c2n1 | 46% | 2.3 | 74% | 82% | 31.4 µM/min | 102 µM/min | 71% | 47.9 µM/min | 7.4 ×10⁻⁶ cm/s | – | – | – | – |
| O=c1c2ccc(F)cc2[se]n1-c1ccc2cccc(O)c2n1 | – | – | – | – | 11.1 µM/min | 77.3 µM/min | – | 6.4 µM/min | – | – | – | – | – |
| O=c1c2cccc(C(F)(F)F)c2[se]n1-c1ccc2cccc(O)c2n1 | – | 0.3 | – | – | 30 µM/min | 132 µM/min | – | 31.7 µM/min | 13.3 ×10⁻⁶ cm/s | – | – | – | – |
| O=c1c2cc(Cl)ccc2[se]n1-c1ccc2cccc(O)c2n1 | – | – | – | – | 23.9 µM/min | 45 µM/min | – | 6.9 µM/min | – | – | – | – | – |
